Columns and labels:
HUVECs = test: Fluorescence microscopy of beacon uptake and activation, HUVECs; type: cell-based, human; conditions: 2.5 μM, 24 h incubation, fluorescence microscopy Cy5 channel
Summary of the method: (§1)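 Cells (patient-derived SFs or donated HUVECs) seeded at 5 × 10^3 per well in 8-chamber slides. After 24 h the medium was changed and test compound added to 2.5 µM final for a further 24 h. Cells washed, fixed in 4% paraformaldehyde for 20 min and mounted with DAPI. Imaged on an inverted microscope: Cy5 620/60 ex, 665 long-pass em; exposure 200 ms for SFs, 1500 ms for HUVECs.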

MMP-13 expressing SFs = test: Fluorescence microscopy of beacon uptake and activation, SFs; type: cell-based, human; conditions: 2.5 μM, 24 h incubation, fluorescence microscopy Cy5 channel
Summary of the method: as §1

Pyro-glgfrvgk-BHQ3 [DPPMMP13B]
Intracellular pyro fluorescence in HUVECs (negligible MMP-13 expression) (HUVECs): negligible fluorescence
Intracellular pyro fluorescence in MMP-13 + SFs (MMP-13 expressing SFs): negligible fluorescence

Source: paper PMC10131263 (Chemical & Biomedical Imaging, 2023)
